Source: ChEMBL document CHEMBL4706578, “New one-pot synthesis of anti-tuberculosis compounds inspired on isoniazid” (Eur J Med Chem, 2020)
In brackets after ≈: the same amount, converted by molar mass.

How the values were obtained:
[1] = test system: Mycobacterium tuberculosis; experiment: Antimycobacterial activity against Mycobacterium tuberculosis InhA-OE strain assessed as inhibition of microbial growth at 20 uM incubated for 5 days by serial microdilution based colorimetric assay; assay type: functional; details: 120 h, time 5 day
[2] = test system: Mycobacterium tuberculosis; experiment: Antitubercular activity against Mycobacterium tuberculosis H37Rv assessed as inhibition of microbial growth incubated by measuring turbidity for 5 days by serial microdilution based colorimetric assay; assay type: functional; details: 120 h, dose 20 µM, time 5 day
Procedure, shortened: (§1)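 Strains grown in Middlebrook 7H9 with ADS (BSA, dextrose, NaCl) and 1% glycerol. Compounds from 40 mM DMSO stocks were two-fold serially diluted in plate broth. Inoculum was a 1/25 dilution of a mid-log culture at McFarland 1.0, about 10⁶ CFU/well. Plates sealed and held 5 days at 37 °C. MIC is the lowest concentration with no visible turbidity. Rifampicin was the control drug.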

[3] = Selectivity index, ratio of CC50 for african green monkey Vero cells to MIC for Mycobacterium tuberculosis H37Rv; assay type: toxicity; details: read-out: Selectivity Index
[4] = Cytotoxicity against African green monkey Vero E6 cells assessed as reduction in cell viability incubated for 48 hrs by neutral red assay; assay type: cell-based; details: Chlorocebus aethiops
Procedure, shortened: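 Vero kidney […] were seeded at 25,000 cells/well and allowed 24 h before compound was added, then incubated 48 h. Viable cells were read by neutral red uptake. IC50 was taken from log plots of growth inhibition versus concentration. Doxorubicin was the positive control and DMSO the vehicle control.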

[5] = test system: Mycobacterium tuberculosis; experiment: Antitubercular activity against Mycobacterium tuberculosis H37Rv; assay type: functional; procedure, shortened: as §1
[6] = test system: Mycobacterium tuberculosis; experiment: Antitubercular activity against Mycobacterium tuberculosis H37Rv under anerobic condition; assay type: functional
[7] = test system: Mycobacterium tuberculosis; experiment: Antitubercular activity against Mycobacterium tuberculosis H37Rv under aerobic condition; assay type: functional

Work on `COC(=O)/C=C/N(/N=C/C=C(C)C)S(=O)(=O)c1ccc(C)cc1` yielded an MIC [1] of 10 µM and an MIC [2] of 5 µM.
With `COC(=O)/C=C/N(/N=C/c1ccccc1OC)S(=O)(=O)c1ccc(C)cc1` the MIC [1] was 5 µM, the selectivity ratio [3] was 9.76 and the IC50 [4] was greater than 12.2 µM. The MIC [2] was 1.25 µM.
With `COC(=O)/C=C\N(/N=C/C1=CC2CC(C1)C2(C)C)S(=O)(=O)c1ccc(C)cc1` (stereo not drawn) the MIC [2] was greater than 20 µM.
In the case of `C/C=C/C=C/C=N/N(/C=C\C(=O)OC)S(=O)(=O)c1ccc(C)cc1`, the MIC [2] is reported as 20 µM.
`Cc1cc(C)nc(NNC(=O)c2ccccn2)n1` gave an MIC [5] of 6.08 µg/mL (≈ 25 µM), an IC90 [6] of 2.02 µg/mL (≈ 8.3 µM) and an IC90 [7] of 1.51 µg/mL (≈ 6.21 µM).
With `COC(=O)/C=C/N(/N=C/c1ccc([N+](=O)[O-])cc1)S(=O)(=O)c1ccc(C)cc1` the MIC [2] was greater than 20 µM.
In the case of `COC(=O)/C=C\N(/N=C/C1=CCCCC1)S(=O)(=O)c1ccc(C)cc1`, the MIC [2] is reported as greater than 20 µM.
`COC(=O)/C=C/N(/N=C/c1ccc(OC)c(OC)c1)S(=O)(=O)c1ccc(C)cc1` gave an MIC [2] greater than 20 µM.
For `COC(=O)/C=C/N(/N=C/c1ccc(-c2ccccc2)cc1)S(=O)(=O)c1ccc(C)cc1`, the MIC [2] was greater than 20 µM.
`COC(=O)/C=C/N(/N=C/C1=CCCCC1)S(=O)(=O)c1ccc(C)cc1` showed an MIC [2] of 10 µM.
For `COC(=O)/C=C/N(/N=C/c1ccccc1)S(=O)(=O)c1ccc(C)cc1`, the MIC [1] was 2.5 µM, the selectivity ratio [3] was 10.6 and the IC50 [4] was greater than 13.3 µM. The MIC [2] was 1.25 µM.
`COC(=O)/C=C/N(/N=C/c1ccccc1C(F)(F)F)S(=O)(=O)c1ccc(C)cc1` showed an MIC [2] of 20 µM.
`C/C=C/C=C/C=N/N(/C=C/C(=O)OC)S(=O)(=O)c1ccc(C)cc1` gave an MIC [1] of 10 µM and an MIC [2] of 5 µM.
`COC(=O)/C=C/N(/N=C/c1ccc[nH]1)S(=O)(=O)c1ccc(C)cc1` gave an MIC [2] greater than 20 µM.
`COC(=O)/C=C\N(/N=C/c1ccc([N+](=O)[O-])cc1)S(=O)(=O)c1ccc(C)cc1` gave an MIC [2] greater than 20 µM.
`COC(=O)/C=C/N(/N=C/C=C/c1ccc(OC)cc1)S(=O)(=O)c1ccc(C)cc1` showed an MIC [2] of 10 µM.
Work on `COC(=O)/C=C\N(/N=C/c1ccccc1)S(=O)(=O)c1ccc(C)cc1` yielded an MIC [2] of 20 µM.
Work on `COC(=O)/C=C\N(/N=C/c1ccc(OC)c(OC)c1)S(=O)(=O)c1ccc(C)cc1` yielded an MIC [2] greater than 20 µM.
With `O=C(N/N=C\c1ccco1)c1cc(C23CC4CC(CC(C4)C2)C3)c2ccccc2n1` the MIC [5] was 3.12 µg/mL (≈ 7.81 µM).
Compound `COC(=O)/C=C/N(/N=C/c1ccc2ccccc2c1)S(=O)(=O)c1ccc(C)cc1` has an MIC [1] of 2.5 µM, a selectivity ratio [3] of 9.28 and an IC50 [4] greater than 11.6 µM. It also gave an MIC [2] of 1.25 µM.
With `COC(=O)/C=C\N(/N=C/C=C/c1ccc(OC)cc1)S(=O)(=O)c1ccc(C)cc1` the MIC [2] was greater than 20 µM.
In the case of `COC(=O)/C=C\N(/N=C/c1ccc2ccccc2c1)S(=O)(=O)c1ccc(C)cc1`, the MIC [2] is reported as 20 µM.
Compound `COC(=O)/C=C\N(/N=C/c1ccc[nH]1)S(=O)(=O)c1ccc(C)cc1` has an MIC [2] greater than 20 µM.
`COC(=O)/C=C/N(/N=C/C1=CC2CC(C1)C2(C)C)S(=O)(=O)c1ccc(C)cc1` (stereo not drawn) showed an MIC [2] greater than 20 µM.
`COC(=O)/C=C\N(/N=C/c1ccc(-c2ccccc2)cc1)S(=O)(=O)c1ccc(C)cc1` gave an MIC [2] greater than 20 µM.
Work on `COC(=O)/C=C\N(/N=C/c1ccccc1C(F)(F)F)S(=O)(=O)c1ccc(C)cc1` yielded an MIC [2] greater than 20 µM.
`COC(=O)/C=C\N(/N=C/c1ccc(Br)cc1)S(=O)(=O)c1ccc(C)cc1` gave an MIC [2] greater than 20 µM.
`COC(=O)/C=C/N(/N=C/c1ccc(Br)cc1)S(=O)(=O)c1ccc(C)cc1` gave an MIC [2] greater than 20 µM.
`COC(=O)/C=C\N(/N=C/c1ccco1)S(=O)(=O)c1ccc(C)cc1` showed an MIC [2] of 20 µM.
With `COC(=O)/C=C/N(/N=C/c1ccco1)S(=O)(=O)c1ccc(C)cc1` the MIC [1] was 10 µM and the MIC [2] was 5 µM.
Work on `COC(=O)/C=C\N(/N=C/c1ccccc1OC)S(=O)(=O)c1ccc(C)cc1` yielded an MIC [2] greater than 20 µM.
Work on `NNC(=O)c1ccncc1` [ISONIAZID] yielded an MIC [1] greater than 7.3 µM and an MIC [2] of 0.36 µM.
For `CO[C@H]1/C=C/O[C@@]2(C)Oc3c(C)c(O)c4c(O)c(c(/C=N/N5CCN(C)CC5)c(O)c4c3C2=O)NC(=O)/C(C)=C\C=C\[C@H](C)[C@H](O)[C@@H](C)[C@@H](O)[C@@H](C)[C@H](OC(C)=O)[C@@H]1C` [RIFAMPIN], the MIC [2] was 0.3 µM.
